The values below come from ChEMBL document CHEMBL2331148, “Design and synthesis of imidazole and triazole derivatives as Lp-PLA₂ inhibitors and the unexpected discovery of highly potent quaternary ammonium salts” (Bioorg Med Chem Lett, 2013).

The source made the active and inactive calls. No cut-off for these calls is given here.

The species entered for experiment [1] is Homo sapiens. The experiment can be described thus: Inhibition of human plasma Lp-PLA2 at 1 nM by liquid scintillation counting. The format is cell-free. In outline: (§1)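 Plasma used as the enzyme source. Compounds were added from DMSO solution to buffer of 50 mmol/L HEPES (pH 7.4) and 150 mmol/L NaCl. Preincubated 5 min at 37 °C, then [3H]PAF (1uCi) was added and incubated 10 min at 37 °C. Lipids were extracted with CHCl3/MeOH (2:1) and centrifuged at 12000g, 4 °C, 15 min. Supernatant radioactivity was counted. Result is % inhibition at the tested concentration.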

For experiment [2], the species on record is Homo sapiens. Briefly: Inhibition of human plasma Lp-PLA2 at 10 nM by liquid scintillation counting. The format is cell-free. In outline: as §1
Experiment [3] is filed under the species Oryctolagus cuniculus. The experiment can be described thus: Inhibition of rabbit plasma Lp-PLA2 at 10 nM by liquid scintillation counting. The format is cell-free. In outline:
as §1

The species named for experiment [4] is Oryctolagus cuniculus. The experiment can be described thus: Inhibition of rabbit plasma Lp-PLA2 at 100 nM by liquid scintillation counting. It counts as cell-free. The method, boiled down:
as §1

The species entered for experiment [5] is Oryctolagus cuniculus. The experiment can be described thus: Inhibition of rabbit plasma Lp-PLA2 at 10 microM by liquid scintillation counting. The format is cell-free. The method, boiled down: as §1
Experiment [6] is filed under the species Oryctolagus cuniculus. The experiment can be described thus: Inhibition of rabbit plasma Lp-PLA2 at 1 microM by liquid scintillation counting. The format is cell-free. In outline: as §1
For experiment [7], the system named is Mus musculus. Briefly: Inhibition of plasma Lp-PLA2 in Apo-E mouse model at 50 mg/kg, ip measured after 24 hrs by in vivo inhibition assay. The format is functional, organism-based. Also noted: dose 50 mg/kg.
The subject of experiment [8] is Mus musculus. Briefly: Inhibition of plasma Lp-PLA2 in Apo-E mouse model at 50 mg/kg, ip measured after 12 hrs by in vivo inhibition assay. The format is functional, organism-based. Also noted: dose 50 mg/kg.

The term inhibition denotes the percentage by which the read-out fell short of the control. Turning to `Cc1nnc(Cn2c(SCc3ccc(F)cc3)nc(=O)c3c2CCC3)n1Cc1ccc(-c2ccc(C(F)(F)F)cc2)cc1`, the inhibition amounted to 11% in the experiment listed under Homo sapiens [1], 73% in the experiment filed under Homo sapiens [2], 10% in the experiment listed under Oryctolagus cuniculus [3] and 79% in the experiment listed under Oryctolagus cuniculus [4].
Regarding `CN(C)Cc1nnc(Cn2c(SCc3ccc(F)cc3)nc(=O)c3c2CCC3)n1Cc1ccc(-c2ccc(C(F)(F)F)cc2)cc1`, the inhibition in the experiment listed under Homo sapiens [1] was 62%; in the experiment filed under Homo sapiens [2], 85%; in the experiment filed under Oryctolagus cuniculus [3], 21%; in the experiment filed under Oryctolagus cuniculus [4] it was 88%.
The corresponding values for `CCN(CC)Cc1cnc(Cn2c(SCc3ccc(F)cc3)nc(=O)c3c2CCC3)n1Cc1ccc(-c2ccc(C(F)(F)F)cc2)cc1` are 52%, 75%, 10% and 88%.
As to `O=c1nc(SCc2ccc(F)cc2)n(Cc2nnc(CO)n2Cc2ccc(-c3ccc(C(F)(F)F)cc3)cc2)c2c1CCC2`, the inhibition in the experiment listed under Homo sapiens [1] turned out to be 58%; in the experiment listed under Homo sapiens [2] it was 65%; in the experiment filed under Oryctolagus cuniculus [3], 23%; in the experiment listed under Oryctolagus cuniculus [4], 73%.
The corresponding values for `C[N+](C)(Cc1ccc(F)cc1)Cc1cnc(Cn2c(SCc3ccc(F)cc3)nc(=O)c3c2CCC3)n1Cc1ccc(-c2ccc(C(F)(F)F)cc2)cc1` are 85%, 97%, 97% and 99%.
The corresponding values for `CCN(CC)Cc1nnc(Cn2c(SCc3ccc(F)cc3)nc(=O)c3c2CCC3)n1Cc1ccc(-c2ccc(C(F)(F)F)cc2)cc1` are 60%, 78%, 21% and 85%.
For the compound `CCCCCCCCCCc1cnc(Cn2c(SCc3ccc(F)cc3)nc(=O)c3c2CCC3)n1CCN(CC)CC`, the inhibition in the experiment listed under Oryctolagus cuniculus [5] was found to be 6%.
For `O=c1nc(SCc2ccc(F)cc2)n(Cc2ncc(CN3CCCC3)n2Cc2ccc(-c3ccc(C(F)(F)F)cc3)cc2)c2c1CCC2`, the inhibition in the experiment filed under Homo sapiens [1] was 21%; in the experiment listed under Homo sapiens [2], 67%; in the experiment listed under Oryctolagus cuniculus [3] it was 10%; in the experiment listed under Oryctolagus cuniculus [4], 79%.
As for `O=c1nc(SCc2ccc(F)cc2)n(Cc2nccn2Cc2ccc(-c3ccccc3)cc2)c2c1CCC2`, the inhibition in the experiment listed under Oryctolagus cuniculus [5] came to 3%.
Regarding `O=c1nc(SCc2ccc(F)cc2)n(Cc2nnc(C3CC3)n2Cc2ccc(-c3ccc(C(F)(F)F)cc3)cc2)c2c1CCC2`, the inhibition in the experiment listed under Homo sapiens [1] was 68%; in the experiment filed under Homo sapiens [2], 93%; in the experiment filed under Oryctolagus cuniculus [3] it was 34%; in the experiment listed under Oryctolagus cuniculus [4], 87%.
The corresponding values for `CN(Cc1ccc(F)cc1)Cc1nnc(Cn2c(SCc3ccc(F)cc3)nc(=O)c3c2CCC3)n1Cc1ccc(-c2ccc(C(F)(F)F)cc2)cc1` are 71%, 93%, 10% and 90%.
The corresponding values for `CC(C)c1nnc(Cn2c(SCc3ccc(F)cc3)nc(=O)c3c2CCC3)n1Cc1ccc(-c2ccc(C(F)(F)F)cc2)cc1` are 71%, 92%, 34% and 91%.
For `C[C@@H]1CN(Cc2nnc(Cn3c(SCc4ccc(F)cc4)nc(=O)c4c3CCC4)n2Cc2ccc(-c3ccc(C(F)(F)F)cc3)cc2)C[C@H](C)O1`, the inhibition in the experiment listed under Homo sapiens [1] is 23%; in the experiment listed under Homo sapiens [2], 69%; in the experiment listed under Oryctolagus cuniculus [3], 16%; in the experiment filed under Oryctolagus cuniculus [4], 76%.
The corresponding values for `CCN1CCN(Cc2nnc(Cn3c(SCc4ccc(F)cc4)nc(=O)c4c3CCC4)n2Cc2ccc(-c3ccc(C(F)(F)F)cc3)cc2)CC1` are 64%, 82%, 20% and 90%.
The corresponding values for `CN(C)Cc1cnc(Cn2c(SCc3ccc(F)cc3)nc(=O)c3c2CCC3)n1Cc1ccc(-c2ccc(C(F)(F)F)cc2)cc1` are 54%, 75%, 13% and 87%.
The corresponding values for `CCCc1nnc(Cn2c(SCc3ccc(F)cc3)nc(=O)c3c2CCC3)n1Cc1ccc(-c2ccc(C(F)(F)F)cc2)cc1` are 65%, 88%, 25% and 88%.
Regarding `COC(=O)C(C)(C)N1CCN(Cc2nnc(Cn3c(SCc4ccc(F)cc4)nc(=O)c4c3CCC4)n2Cc2ccc(-c3ccc(C(F)(F)F)cc3)cc2)CC1`, the inhibition in the experiment listed under Homo sapiens [1] was 45%; in the experiment filed under Homo sapiens [2], 51%; in the experiment listed under Oryctolagus cuniculus [3] it was 15%; in the experiment filed under Oryctolagus cuniculus [4], 67%.
The corresponding values for `CC(=O)NCc1nnc(Cn2c(SCc3ccc(F)cc3)nc(=O)c3c2CCC3)n1Cc1ccc(-c2ccc(C(F)(F)F)cc2)cc1` are 44%, 67%, 8% and 67%.
`CCCCCCCCCCc1nnc(Cn2c(SCc3ccc(F)cc3)nc(=O)c3c2CCC3)n1CC`: in the experiment filed under Oryctolagus cuniculus [5], the inhibition came to 27%.
On to `CN(C)C1CCN(Cc2nnc(Cn3c(SCc4ccc(F)cc4)nc(=O)c4c3CCC4)n2Cc2ccc(-c3ccc(C(F)(F)F)cc3)cc2)CC1`, for which the inhibition in the experiment listed under Homo sapiens [1] was found to be 57%; in the experiment listed under Homo sapiens [2], 71%; in the experiment listed under Oryctolagus cuniculus [3] it was 11%; in the experiment filed under Oryctolagus cuniculus [4] it was 82%.
`CCN(CC)CCn1c(-c2ccc(-c3ccc(C(F)(F)F)cc3)cc2)cnc1Cn1c(SCc2ccc(F)cc2)nc(=O)c2c1CCC2`: the inhibition is 16% in the experiment listed under Oryctolagus cuniculus [6] and 20% in the experiment listed under Oryctolagus cuniculus [5].
The compound `Cc1ccc(-c2ccc(Cn3ccnc3Cn3c(SCc4ccc(F)cc4)nc(=O)c4c3CCC4)cc2)cc1` returned an inhibition in the experiment listed under Oryctolagus cuniculus [5] of 28%.
The same measure, in the same setting: with `CCn1c(Cc2ccc(-c3ccc(C(F)(F)F)cc3)cc2)nnc1Cn1c(SCc2ccc(F)cc2)nc(=O)c2c1CCC2` the figure was 40%.
Regarding `C[N+](C)(Cc1ccc(F)cc1)Cc1nnc(Cn2c(SCc3ccc(F)cc3)nc(=O)c3c2CCC3)n1Cc1ccc(-c2ccc(C(F)(F)F)cc2)cc1`, the inhibition result in the experiment with Mus musculus [7] is “Active”. Besides, the inhibition in the experiment listed under Homo sapiens [1] was found to be 95%; in the experiment listed under Homo sapiens [2], 99%; in the experiment listed under Oryctolagus cuniculus [3], 91%; in the experiment listed under Oryctolagus cuniculus [4] it was 97%.
For `CC(O)c1nnc(Cn2c(SCc3ccc(F)cc3)nc(=O)c3c2CCC3)n1Cc1ccc(-c2ccc(C(F)(F)F)cc2)cc1` (configuration not stated), the inhibition was determined as 68% in the experiment filed under Homo sapiens [1], 89% in the experiment listed under Homo sapiens [2], 29% in the experiment filed under Oryctolagus cuniculus [3] and 90% in the experiment filed under Oryctolagus cuniculus [4].
The corresponding values for `CN(Cc1nnc(Cn2c(SCc3ccc(F)cc3)nc(=O)c3c2CCC3)n1Cc1ccc(-c2ccc(C(F)(F)F)cc2)cc1)C1CC1` are 38%, 77%, 16% and 86%.
The corresponding values for `O=c1nc(SCc2ccc(F)cc2)n(Cc2ncc(CN3CCCCC3)n2Cc2ccc(-c3ccc(C(F)(F)F)cc3)cc2)c2c1CCC2` are 58%, 69%, 11% and 86%.
As for `O=c1nc(SCc2ccc(F)cc2)n(Cc2nccn2Cc2ccc(-c3ccc(C(F)(F)F)cc3)cc2)c2c1CCC2`, the inhibition in the experiment filed under Oryctolagus cuniculus [6] was determined as 80%; in the experiment filed under Oryctolagus cuniculus [4], 17%.
For `C[N+](C)(C)Cc1nnc(Cn2c(SCc3ccc(F)cc3)nc(=O)c3c2CCC3)n1Cc1ccc(-c2ccc(C(F)(F)F)cc2)cc1`, the inhibition in the experiment filed under Homo sapiens [1] was found to be 77%; in the experiment listed under Homo sapiens [2] it was 97%; in the experiment listed under Oryctolagus cuniculus [3] it was 91%; in the experiment filed under Oryctolagus cuniculus [4], 93%.
On to `O=c1nc(SCc2ccc(F)cc2)n(Cc2nncn2Cc2ccc(-c3ccc(C(F)(F)F)cc3)cc2)c2c1CCC2`, for which the figures for the inhibition in the experiment listed under Oryctolagus cuniculus [6] and in the experiment filed under Oryctolagus cuniculus [4] were 95% and 67%, respectively.
With `O=c1nc(SCc2ccc(F)cc2)n(Cc2ncc(C[N+]3(Cc4ccc(F)cc4)CCCC3)n2Cc2ccc(-c3ccc(C(F)(F)F)cc3)cc2)c2c1CCC2`, the inhibition in the experiment filed under Homo sapiens [1] was found to be 79%; in the experiment listed under Homo sapiens [2] it was 97%; in the experiment filed under Oryctolagus cuniculus [3] it was 88%.
`CCS(=O)(=O)NCc1nnc(Cn2c(SCc3ccc(F)cc3)nc(=O)c3c2CCC3)n1Cc1ccc(-c2ccc(C(F)(F)F)cc2)cc1`: the inhibition came out at 49% in the experiment listed under Homo sapiens [1], 68% in the experiment filed under Homo sapiens [2], 7% in the experiment listed under Oryctolagus cuniculus [3] and 75% in the experiment filed under Oryctolagus cuniculus [4].
For the compound `CCN(CC)CCN(Cc1ccc(-c2ccc(C(F)(F)F)cc2)cc1)C(=O)Cn1c(SCc2ccc(F)cc2)nc(=O)c2c1CCC2`, the inhibition in the experiment listed under Homo sapiens [1] was 80%; in the experiment listed under Homo sapiens [2], 95%; in the experiment filed under Oryctolagus cuniculus [3], 82%; in the experiment listed under Oryctolagus cuniculus [4] it was 99%. Also, the inhibition result in the experiment on Mus musculus [8] was “Active”.
`O=c1nc(SCc2ccc(F)cc2)n(Cc2nccn2Cc2ccc(-c3ccc(Cl)cc3)cc2)c2c1CCC2`: the inhibition was found to be 2% in the experiment filed under Oryctolagus cuniculus [6] and 50% in the experiment filed under Oryctolagus cuniculus [5].
`CC(C)N(C)Cc1nnc(Cn2c(SCc3ccc(F)cc3)nc(=O)c3c2CCC3)n1Cc1ccc(-c2ccc(C(F)(F)F)cc2)cc1`: the inhibition in the experiment listed under Homo sapiens [1] stood at 35%; in the experiment filed under Homo sapiens [2] it was 77%; in the experiment listed under Oryctolagus cuniculus [3] it was 13%; in the experiment listed under Oryctolagus cuniculus [4] it was 85%.
Regarding `CCn1c(Cn2c(SCc3ccc(F)cc3)nc(=O)c3c2CCC3)nnc1-c1ccc(-c2ccc(C(F)(F)F)cc2)cc1`, the inhibition in the experiment filed under Oryctolagus cuniculus [6] was found to be 21%; in the experiment filed under Oryctolagus cuniculus [5] it was 34%.
For `CCCCCCCCCCCCn1ccnc1Cn1c(SCc2ccc(F)cc2)nc(=O)c2c1CCC2`, the inhibition is 42% in the experiment filed under Oryctolagus cuniculus [6] and 88% in the experiment filed under Oryctolagus cuniculus [5].
